Results from ChEMBL document CHEMBL3763127, “Design, synthesis and biological evaluation of novel asperphenamate derivatives” (Eur J Med Chem, 2016).

Columns and labels:
Format in all cases: functional, cell-based
[1] = Cytotoxicity against human Bel7402 cells after 3 days by MTT assay; conditions: Bel-7402, 72 h
In short: (§1)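 MCF-7, HeLa and BEL-7402 cells were grown in RPMI 1640 with 10% heat-inactivated FBS, 1 mM glutamine and penicillin/streptomycin at 37 °C under 5% CO2. They were exposed to compound for 3 days, then read by MTT at 570 nm. Viability was taken as treated/control absorbance, and IC50 was derived from it. Values are mean SD of three independent experiments.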

HeLa = assay: Cytotoxicity against human HeLa cells after 3 days by MTT assay; conditions: 72 h; in short: as §1
MCF7 = assay: Cytotoxicity against human MCF7 cells after 3 days by MTT assay; conditions: MCF7, 72 h; in short: as §1

| Compound | IC50 [1] [µM] | IC50 (HeLa) [µM] | IC50 (MCF7) [µM] |
| --- | --- | --- | --- |
| O=C(N[C@H](COC(=O)[C@@H](Cc1ccccc1)NC(=O)n1ccnc1)Cc1ccccc1)c1ccccc1 (single isomer, unassigned) | 78.4 | 72.5 | 66.2 |
| O=C(N[C@H](COC(=O)[C@H](Cc1ccccc1)NC(=O)c1ccncc1)Cc1ccccc1)c1ccccc1 | > 100 | > 100 | > 100 |
| O=C(N[C@@H](COC(=O)[C@@H](Cc1ccccc1)NC(=O)c1ccco1)Cc1ccccc1)c1ccccc1 | > 100 | > 100 | > 100 |
| O=C(N[C@H](COC(=O)[C@@H](Cc1ccccc1)NC(=O)c1ccncc1)Cc1ccccc1)c1ccccc1 (single isomer, unassigned) | 19.3 | 33.8 | 15.3 |
| O=C(N[C@@H](COC(=O)[C@H](Cc1ccccc1)NC(=O)c1ccncc1)Cc1ccccc1)c1ccccc1 (single isomer, unassigned) | > 100 | > 100 | 64.8 |
| CS(=O)(=O)N[C@H](Cc1ccccc1)C(=O)OC[C@@H](Cc1ccccc1)NC(=O)c1ccccc1 | 52.2 | 64 | 60 |
| O=C(N[C@H](COC(=O)[C@@H](Cc1ccccc1)NC(=O)c1ccco1)Cc1ccccc1)c1ccccc1 (single isomer, unassigned) | > 100 | > 100 | > 100 |
| O=C(N[C@@H](COC(=O)[C@H](Cc1ccccc1)NC(=O)c1cccs1)Cc1ccccc1)c1ccccc1 | > 100 | > 100 | > 100 |
| Cc1ccc(S(=O)(=O)N[C@@H](Cc2ccccc2)C(=O)OC[C@H](Cc2ccccc2)NC(=O)c2ccccc2)cc1 | 50 | 37.6 | 61.1 |
| O=C(N[C@H](COC(=O)[C@H](Cc1ccccc1)NC(=O)c1cccs1)Cc1ccccc1)c1ccccc1 | > 100 | > 100 | > 100 |
| O=C(N[C@H](COC(=O)[C@H](Cc1ccccc1)NC(=O)c1cccnc1)Cc1ccccc1)c1ccccc1 | > 100 | > 100 | > 100 |
| O=C(N[C@@H](COC(=O)[C@@H](Cc1ccccc1)NC(=O)c1cccs1)Cc1ccccc1)c1ccccc1 | > 100 | > 100 | > 100 |
| O=C(N[C@@H](COC(=O)[C@@H](Cc1ccccc1)NC(=O)c1cccnc1)Cc1ccccc1)c1ccccc1 | > 100 | > 100 | > 100 |
| O=C(N[C@H](COC(=O)[C@H](Cc1ccccc1)NC(=O)c1ccco1)Cc1ccccc1)c1ccccc1 | > 100 | > 100 | > 100 |
| O=C(N[C@@H](COC(=O)[C@@H](Cc1ccccc1)NC(=O)n1ccnc1)Cc1ccccc1)c1ccccc1 | 91.1 | 79.1 | 87.2 |
| O=C(N[C@H](COC(=O)[C@H](Cc1ccccc1)NC(=O)n1cncn1)Cc1ccccc1)c1ccccc1 | > 100 | > 100 | > 100 |

| Compound | IC50 [1] [µM] | IC50 (HeLa) [µM] | IC50 (MCF7) [µM] |
| --- | --- | --- | --- |
| CS(=O)(=O)N[C@@H](Cc1ccccc1)C(=O)OC[C@H](Cc1ccccc1)NC(=O)c1ccccc1 | 70.4 | 93.9 | 76.3 |
| O=C(N[C@H](COC(=O)[C@@H](Cc1ccccc1)NC(=O)c1cccnc1)Cc1ccccc1)c1ccccc1 (single isomer, unassigned) | 16.6 | 24.9 | 16.7 |
| O=C(N[C@H](COC(=O)[C@@H](Cc1ccccc1)NC(=O)n1cncn1)Cc1ccccc1)c1ccccc1 (single isomer, unassigned) | 82.1 | 78.9 | 67.5 |
| O=C(N[C@@H](COC(=O)[C@H](Cc1ccccc1)NC(=O)n1ccnc1)Cc1ccccc1)c1ccccc1 (single isomer, unassigned) | > 100 | > 100 | > 100 |
| O=C(N[C@@H](COC(=O)[C@H](Cc1ccccc1)NC(=O)c1ccco1)Cc1ccccc1)c1ccccc1 (single isomer, unassigned) | > 100 | > 100 | > 100 |
| O=C(N[C@H](COC(=O)[C@@H](Cc1ccccc1)NC(=O)c1cccs1)Cc1ccccc1)c1ccccc1 | > 100 | > 100 | > 100 |
| Cc1ccc(S(=O)(=O)N[C@@H](Cc2ccccc2)C(=O)OC[C@@H](Cc2ccccc2)NC(=O)c2ccccc2)cc1 | 54.3 | 41.9 | 28.6 |
| O=C(N[C@@H](COC(=O)[C@@H](Cc1ccccc1)NC(=O)n1cncn1)Cc1ccccc1)c1ccccc1 | 95.7 | 91.2 | 89 |
| O=C(N[C@@H](COC(=O)[C@H](Cc1ccccc1)NC(=O)n1cncn1)Cc1ccccc1)c1ccccc1 (single isomer, unassigned) | > 100 | > 100 | > 100 |
| O=C(N[C@@H](COC(=O)[C@H](Cc1ccccc1)NC(=O)c1cccnc1)Cc1ccccc1)c1ccccc1 (single isomer, unassigned) | > 100 | > 100 | > 100 |
| CS(=O)(=O)N[C@@H](Cc1ccccc1)C(=O)OC[C@@H](Cc1ccccc1)NC(=O)c1ccccc1 | > 100 | > 100 | > 100 |
| O=C(N[C@@H](COC(=O)[C@@H](Cc1ccccc1)NC(=O)c1ccncc1)Cc1ccccc1)c1ccccc1 | 64.7 | 89.7 | 53.6 |
| Cc1ccc(S(=O)(=O)N[C@H](Cc2ccccc2)C(=O)OC[C@@H](Cc2ccccc2)NC(=O)c2ccccc2)cc1 | 22.2 | 31.6 | 36.7 |
| CS(=O)(=O)N[C@H](Cc1ccccc1)C(=O)OC[C@H](Cc1ccccc1)NC(=O)c1ccccc1 | 37 | 22.1 | 21.9 |
| O=C(N[C@H](COC(=O)[C@H](Cc1ccccc1)NC(=O)n1ccnc1)Cc1ccccc1)c1ccccc1 | > 100 | > 100 | > 100 |
